RGS4 block: human RGS4 inhibition; B-score at 10 µM; HEK293 M3R/RGS4 inducible, Fluo-4 calcium flux; stronger effect = higher value; triggered by carbachol at its EC20; 0.45% of 310,000 active; AID 463165;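 active means B-score, a plate-corrected calcium signal, over three deviations above library mean, with baseline fluorescence within five deviations of library mean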;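 further: RGS4 expression induced by doxycycline in cells with stable M3 receptor; B-score is computed from the integrated fluorescence ratio over baseline after carbachol; higher B-score means a larger calcium signal and so more RGS4 inhibition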
Target sequence (P49798 whole entry, looked up): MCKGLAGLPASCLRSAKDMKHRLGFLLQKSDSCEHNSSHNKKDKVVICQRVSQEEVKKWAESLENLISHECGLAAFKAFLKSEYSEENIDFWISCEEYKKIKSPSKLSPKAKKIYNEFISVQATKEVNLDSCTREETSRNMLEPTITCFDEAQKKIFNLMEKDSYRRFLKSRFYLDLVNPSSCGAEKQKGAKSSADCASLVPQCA
MrgX1 antag: human MrgX1 receptor antagonism, primary screen; 1.3% of 310,000 active; MRGX1-HEK293 calcium flux, Fluo-4, BAM8-22 antagonism; stronger effect = lower value; Q96LB2; B-score at 10 µM;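 active means calcium-response B-score plate-corrected more than 3 library SD below zero, starting fluorescence within 5 deviations, no agonist response on first addition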;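 further: peak minus trough fluorescence over baseline after final BAM8-22 challenge near maximal dose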
Target sequence (Q96LB2 whole entry, looked up): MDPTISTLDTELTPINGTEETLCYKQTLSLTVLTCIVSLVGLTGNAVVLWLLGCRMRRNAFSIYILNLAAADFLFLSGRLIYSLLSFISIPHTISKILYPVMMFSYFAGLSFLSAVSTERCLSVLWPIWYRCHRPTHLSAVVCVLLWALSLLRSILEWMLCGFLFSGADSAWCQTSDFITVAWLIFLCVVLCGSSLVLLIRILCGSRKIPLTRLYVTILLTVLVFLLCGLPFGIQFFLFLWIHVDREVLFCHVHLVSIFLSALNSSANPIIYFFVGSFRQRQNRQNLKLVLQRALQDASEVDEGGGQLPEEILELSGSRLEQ
MrgX1 PAM: allosterically activates human MrgX1 receptor signaling; Q96LB2; B-score at 10 µM; AID 588675; MrgX1-HEK293, Fluo-4 calcium flux, FDSS; stronger effect = higher value; 0.63% of 310,000 active;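 active means plate-corrected calcium response at least 3 library SD above typical, normal starting fluorescence, not activating the receptor alone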;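 further: compound read alongside a low EC10 to EC30 dose of BAM8-22 agonist; peak minus trough fluorescence over baseline measured at the second addition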
MrgX1 ag: human MrgX1 receptor agonism, primary screen; Q96LB2; MrgX1-HEK293 cells, Fluo-4 calcium fluorescence, agonist mode; stronger effect = higher value; B-score at 10 µM; 0.44% of 310,000 active; AID 588627;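 active means calcium response B-score plate-corrected fluorescence ratio at least 3 library SD, with starting fluorescence B-score inside 5 SD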
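Assay system: MrgX1-expressing HEK293 cells / Amount: fifteen thousand cells per well / Doses: test compound in the initial addition of three / Timing: cells plated overnight, dye loaded 0.5 h 37 °C, 0.5 h room temperature / Technique: kinetic calcium dye fluorescence, Fluo-4 NW / Control set: positive and negative controls per plate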
RGS4 act: RGS4 potentiation or activation | 0.92% of 310,000 active | B-score at 10 µM | AID 463111 | HEK293 M3R/inducible RGS4, carbachol calcium flux Fluo4; stronger effect = lower value;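 active means B-score of the integrated calcium signal more than 4 SD below the library mean, with starting fluorescence not abnormally high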;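 further: negative B-score means reduced calcium response which marks RGS4 activation or potentiation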
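test system = M3R-expressing HEK293 line, RGS4 induced by doxycycline | probe or stimulus = carbachol at ECmax as muscarinic agonist stimulus | timing = dye loading 30 min 37 °C, buffer rest 30 min RT | signal = calcium dye Fluo4 fluorescence | evaluation = B score from integrated fluorescence ratio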
RGS4 block valid: validation of RGS4 inhibitors | 65% of 1,700 active | calcium response, % at 10 µM | HEK293 M3R/RGS4, carbachol calcium Fluo-4 fluorescence; carbachol added at its EC20; 0 = buffer wells, 100 = carbachol control | shares compounds with RGS4 block | AID 492999;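 active means duplicate-averaged calcium response above the buffer-only control mean plus 5 SD of those controls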;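 further: integrated fluorescence ratio F max minus min over baseline F0; higher response in RGS4-induced cells means RGS4 inhibition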
M3R Ca ctr: counter-screen for RGS4 inhibitors: effect in non-induced cells; shares compounds with RGS4 block; HEK293 M3R non-induced, carbachol calcium Fluo-4; submaximal (EC20) carbachol stimulus; buffer wells 0%, carbachol control wells 100%; activity (percent), % at 10 µM; 20% of 1,900 active; AID 493000; call rule not given here;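 further: RGS4 induction absent so cells express M3R without RGS4; higher means more calcium signal and flags a non-specific hit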
RGS4 inh ctr2: second counter-screen for RGS4 inhibitors: non-induced cells without carbachol; shares compounds with RGS4 block; AID 493001; calcium response (agonist-mode artifact), % at 10 µM; HEK293 M3R/RGS4 non-induced, Fluo-4 calcium, no carbachol; normalised: buffer wells 0%, carbachol wells 100%; 22% of 1,900 active;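 active means duplicate-averaged calcium rise in uninduced cells above buffer wells' mean plus 5 SD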
Numbers without * were called inactive; i = inactive; x = no result shown. Only some compounds are listed: those with a hit (about 3.5% of all), similar ones and a draw of the others.

SMILES	RGS4 block	MrgX1 antag	MrgX1 PAM	MrgX1 ag	RGS4 act	RGS4 block valid	M3R Ca ctr	RGS4 inh ctr2
O=C1[C@H]2[C@@H](C(=O)N1c1cc(Cl)cc(Cl)c1)[C@]1(C(=O)Nc3ccccc31)N1CCC[C@@H]21	5.2*	i	i	i	i	i	i	i
O=C(CSc1nc2c(cnn2-c2ccc(F)cc2)c(=O)[nH]1)N1CCCc2ccccc21	i	i	i	i	i	i	i	i
O=C(OCn1ncc(Br)c(Br)c1=O)c1ccc(F)cc1	13*	i	i	i	i	24%*	i	i
COc1ccc(N2CCN(C(=O)C3CCC(Cn4c(=S)[nH]c5ccccc5c4=O)CC3)CC2)cc1 (stereo not given)	i	i	i	i	i	x	i	i
Cc1ccccc1C(=O)NCCCNC(=O)c1ccccn1	i	i	i	i	i	x	x	x
Cc1ccc([C@H]2C(C#N)=C(N)Oc3cc(C)oc(=O)c32)o1	6.9*	i	i	i	i	26%*	i	i
COc1ccc(S(=O)(=O)N2CCN(c3ccc4nnc(-c5ccc(F)cc5)n4n3)CC2)cc1	i	i	i	i	i	x	32%*	i
COC(=O)c1ccc(COc2ccccc2/C=C(\C#N)C(=O)Nc2ccc(C)cc2C)cc1	i	i	i	i	i	i	i	i
O=C(CN1CCN(c2ccc(O)cc2)CC1)NC(c1ccccc1)c1ccccc1	13*	i	i	i	i	i	i	i
CCN(CC)CCN(C(=O)c1ccc2c(c1)CCCC2)c1nc2ccc(OC)cc2s1	i	i	i	i	i	i	i	i
CCOC(=O)/C(C#N)=C/c1cc2ccc(C)cc2nc1Cl	i	i	i	i	i	x	x	x
CCOC(=O)c1ccc(NC(=S)N2CCSC2c2ccc(OC)cc2)cc1 (stereo not given)	i	i	i	i	i	x	x	x
COCCNC(=O)c1cn(Cc2c(F)cccc2Cl)nn1	i	i	i	i	i	x	i	i
O=C(c1ccco1)N1CCCN(Cc2cn[nH]c2-c2ccc(-c3ccccc3)cc2)CC1	4.9*	i	i	i	i	10%*	i	i
CN1CCN(C(CNC(=O)C(=O)Nc2ccc3c(c2)OCCO3)c2ccc(F)cc2)CC1 (stereo not given)	i	i	i	i	i	x	x	x
COC(C[C@@H](O)CC(=O)COCc1ccccc1)OC	i	x	x	x	i	x	x	x
Cc1ccc(Nc2nc(N)nc(CN3CCN(Cc4ccc5c(c4)OCO5)CC3)n2)cc1C	i	x	x	x	i	i	i	i
O=C(NN=C1CCCC1)c1[nH]c2ccc(Cl)cc2c1-c1ccccc1	11*	i	i	i	i	50%*	i	i
CC(=O)N1c2ccccc2C2(C)C(C1(C)C)C2(Cl)Cl (stereo not given)	i	i	i	i	i	x	x	x
CCN=C1SC(C(=O)Nc2ccc(Cl)c(Cl)c2)CC(=O)N1CC (stereo not given)	i	i	i	i	i	x	x	x
CCCC1CCC(C(=O)Nn2cnc3ccccc3c2=O)CC1 (stereo not given)	i	i	i	i	i	x	x	x
O=C(/C=C/c1ccncc1)c1ccc2c(c1)OCCO2	7.5*	i	i	i	i	32%*	i	i
CC1CCCN(CCCNC(=O)c2nn(C)c3c2CS(=O)(=O)c2ccccc2-3)C1 (stereo not given)	i	i	i	i	i	x	x	x
CCOC(=O)c1c(C)oc2c1cc(NS(=O)(=O)c1ccc(C(=O)O)cc1)c1ccccc12	i	i	i	i	i	x	i	i
O=C(c1ccco1)N1CCN(c2ncnc3c(-c4ccc(Cl)cc4)nsc23)CC1	5.2*	i	i	i	i	i	i	i
SMILES	RGS4 block	MrgX1 antag	MrgX1 PAM	MrgX1 ag	RGS4 act	RGS4 block valid	M3R Ca ctr	RGS4 inh ctr2
COC(=O)c1c(C)cc(O)c(C=O)c1O	5.2*	i	i	i	i	26%*	i	i
OC1(CC#CCN2CCCCC2)c2ccccc2-c2ccccc21	i	i	i	i	i	x	x	x
CCOC(=O)N1CCc2c(sc3c2c(=O)n(Cc2ccccc2)c(=O)n3Cc2ccccc2F)C1	7.3*	i	i	i	i	56%*	34%*	i
Cc1cccc(-n2ncc3c(NC(C)C)ncnc32)c1	i	i	i	i	i	x	x	x
CCCNC(C)C(=O)Nc1ccccc1C (stereo not given)	4.8*	i	i	i	i	6.5%*	i	i
CNC(=O)CSc1nnc(-c2ccncc2)n1Cc1ccccc1	i	i	i	i	i	x	x	x
CCN1C(=O)C(O)(CC(=O)/C=C/C=C/c2ccccc2)c2ccccc21 (stereo not given)	i	i	i	i	i	x	x	x
CN1C(=O)/C(=C\c2ccncc2)SC1=Nc1ccccc1	6.3*	i	i	i	i	40%*	56%*	i
O=C(NCC1CCCCC1)c1ccccc1[N+](=O)[O-]	i	i	i	i	i	x	x	x
CCOC(=O)C(C)Sc1nc2c(cnn2-c2ccc(F)cc2)c(=O)[nH]1 (stereo not given)	i	i	i	i	i	x	x	x
CCOc1ccc2cc(/C=C/C(=O)c3ccco3)c(Cl)nc2c1	i	i	i	i	i	i	i	40%*
CCCc1nnc2n1N=C(c1ccc(OC)c(OC)c1)CS2	7.4*	i	i	i	i	12%*	28%*	i
COC(=O)c1ccc(OC(=O)c2ccco2)cc1	i	i	i	i	i	x	x	x
COc1ccc2cc(-c3[nH]ncc3CN3CCCN(c4ccccc4)CC3)ccc2c1	5.5*	i	i	i	i	20%*	40%*	i
CCC(C(=O)N1CCCC1)n1nc(C)c2c(C)n(-c3ccccc3)nc2c1=O (stereo not given)	i	i	i	i	i	i	i	i
COc1ccc(CCNCC(O)Cn2c3ccccc3c3ccccc32)cc1OC (stereo not given)	17*	i	i	i	i	62%*	i	14%*
